In brackets after ≈: the same amount, converted by molar mass.
Columns and labels:
Candida albicans [1] = assay: In vitro minimal inhibitory concentration against Candida albicans with percentage of resistant strains %R = 36 (MIC > 64 ug/mL) at a range of 0.5-2 ug/mL; type: functional
Candida albicans [2] = assay: In vitro concentration causing 50% inhibition of Candida albicans with percentage of resistant strains %R = 36 (MIC > 64 ug/mL) at a range of 0.5-2 ug/mL; type: functional
Candida albicans [3] = assay: In vitro concentration causing 90% inhibition of Candida albicans with percentage of resistant strains %R = 36 (MIC > 64 ug/mL) at a range of 0.5-2 ug/mL; type: functional
Candida albicans [4] = assay: Ratio of the in vitro minimal inhibitory to that of bifonazole against Candida albicans (MIC(compound)/MIC(bifonazole)); type: functional
Method in brief: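 Broth microdilution per NCCLS M27-A2 against 12 Candida albicans strains (AIDS oropharyngeal, HIV vulvovaginitis isolates, ATCC 24433 and 20891, lab strains 3153 and CA2). Inoculum ~10^4 cells/mL in RPMI 1640, pH 7.0; DMSO stocks 6.4 mg/mL, twofold dilutions 0.016–64 μg/mL; read at 24 h, 28 °C, no visible growth. Mean MIC over strains converted to μmol/mL, divided by bifonazole MIC.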

Candida albicans [5] = assay: In vitro minimal inhibitory concentration against Candida albicans with percentage of resistant strains %R = 50 (MIC > 64 ug/mL) at a range of 0.5-2 ug/mL; type: functional
Candida albicans [6] = assay: In vitro concentration causing 90% inhibition of Candida albicans with percentage of resistant strains %R = 50 (MIC > 64 ug/mL) at a range of 0.5-2 ug/mL; type: functional
Candida albicans [7] = assay: In vitro concentration causing 50% inhibition of Candida albicans with percentage of resistant strains %R = 50 (MIC > 64 ug/mL) at a range of 0.5-2 ug/mL; type: functional
Candida albicans [8] = assay: In vitro minimal inhibitory concentration against Candida albicans with percentage of resistant strains %R = 33.33 (MIC > 64 ug/mL) at a range of 1-4 ug/mL; type: functional
Candida albicans [9] = assay: In vitro concentration causing 90% inhibition of Candida albicans with percentage of resistant strains %R = 33.33 (MIC > 64 ug/mL) at a range of 1-4 ug/mL; type: functional
Candida albicans [10] = assay: In vitro concentration causing 50% inhibition of Candida albicans with percentage of resistant strains %R = 33.33 (MIC > 64 ug/mL) at a range of 1-4 ug/mL; type: functional
Candida albicans [11] = assay: In vitro minimal inhibitory concentration against Candida albicans with percentage of resistant strains %R = 0 (MIC > 64 ug/mL) at a range of 0.062-2 ug/mL; type: functional
Candida albicans [12] = assay: In vitro concentration causing 50% inhibition of Candida albicans with percentage of resistant strains %R = 0 (MIC > 64 ug/mL) at a range of 0.062-2 ug/mL; type: functional
Candida albicans [13] = assay: In vitro concentration causing 90% inhibition of Candida albicans with percentage of resistant strains %R = 0 (MIC > 64 ug/mL) at a range of 0.062-2 ug/mL; type: functional
Candida albicans [14] = assay: In vitro concentration causing 90% inhibition of Candida albicans with percentage of resistant strains %R = 16 (MIC > 64 ug/mL) at a range of 2-32 ug/mL; type: functional
Candida albicans [15] = assay: In vitro concentration causing 50% inhibition of Candida albicans with percentage of resistant strains %R = 16 (MIC > 64 ug/mL) at a range of 2-32 ug/mL; type: functional
Candida albicans [16] = assay: In vitro minimal inhibitory concentration against Candida albicans with percentage of resistant strains %R = 16 (MIC > 64 ug/mL) at a range of 2-32 ug/mL; type: functional
Candida albicans [17] = assay: Ratio of the in vitro minimal inhibitory concentrations to that of bifonazole against Candida albicans (MIC(compound)/MIC(bifonazole)); type: functional
Candida albicans [18] = assay: In vitro concentration causing 50% inhibition of Candida albicans with percentage of resistant strains %R = 10 (MIC > 64 ug/mL) at a range of 0.5-8 ug/mL; type: functional
Candida albicans [19] = assay: In vitro minimal inhibitory concentration against Candida albicans with percentage of resistant strains %R = 10 (MIC > 64 ug/mL) at a range of 0.5-8 ug/mL; type: functional
Candida albicans [20] = assay: In vitro concentration causing 90% inhibition of Candida albicans with percentage of resistant strains %R = 10 (MIC > 64 ug/mL) at a range of 0.5-8 ug/mL; type: functional
Candida albicans [21] = assay: In vitro concentration causing 90% inhibition of Candida albicans with percentage of resistant strains %R = 45.45 (MIC > 64 ug/mL) at a range of 0.125-0.5 ug/mL; type: functional
Candida albicans [22] = assay: In vitro minimal inhibitory concentration against Candida albicans with percentage of resistant strains %R = 45.45 (MIC > 64 ug/mL) at a range of 0.125-0.5 ug/mL; type: functional
Candida albicans [23] = assay: In vitro concentration causing 50% inhibition of Candida albicans with percentage of resistant strains %R = 45.45 (MIC > 64 ug/mL) at a range of 0.125-0.5 ug/mL; type: functional
Candida albicans [24] = assay: In vitro concentration causing 90% inhibition of Candida albicans with percentage of resistant strains %R = 25 (MIC > 64 ug/mL) at a range of 0.062-0.25 ug/mL; type: functional
Candida albicans [25] = assay: In vitro minimal inhibitory concentration against Candida albicans with percentage of resistant strains %R = 25 (MIC > 64 ug/mL) at a range of 0.062-0.25 ug/mL; type: functional
Candida albicans [26] = assay: In vitro concentration causing 50% inhibition of Candida albicans with percentage of resistant strains %R = 25 (MIC > 64 ug/mL) at a range of 0.062-0.25 ug/mL; type: functional
Candida albicans [27] = assay: In vitro concentration causing 50% inhibition of Candida albicans with percentage of resistant strains %R = 33.33 (MIC > 64 ug/mL) at a range of 0.062-2 ug/mL; type: functional
Candida albicans [28] = assay: In vitro concentration causing 90% inhibition of Candida albicans with percentage of resistant strains %R = 33.33 (MIC > 64 ug/mL) at a range of 0.062-2 ug/mL; type: functional
Candida albicans [29] = assay: microbe, parasite or virus in culture

## Cn1cc(-c2ccccc2Cl)c(C(c2ccc(Cl)cc2Cl)n2ccnc2)c1 (stereo not given)
Candida albicans [1]
  MIC: 1.71 µg/mL (≈ 4.1 µM)
Candida albicans [2]
  MIC50: 2 µg/mL (≈ 4.8 µM)
Candida albicans [3]
  MIC90: 2 µg/mL (≈ 4.8 µM)
Candida albicans [4]
  Ratio: 0.36

## Clc1ccc(C(c2c[nH]cc2-c2cccc3ccccc23)n2ccnc2)c(Cl)c1 (stereo not given)
Candida albicans [5]
  MIC: 1 µg/mL (≈ 2.39 µM)
Candida albicans [4]
  Ratio: 0.21
Candida albicans [6]
  MIC90: 2 µg/mL (≈ 4.78 µM)
Candida albicans [7]
  MIC50: 0.5 µg/mL (≈ 1.2 µM)

## Cn1cc(-c2ccc(-n3cccc3)cc2)c(C(c2ccc(Cl)cc2Cl)n2ccnc2)c1 (stereo not given)
Candida albicans [8]
  MIC: 3.12 µg/mL (≈ 6.97 µM)
Candida albicans [9]
  MIC90: 4 µg/mL (≈ 8.94 µM)
Candida albicans [4]
  Ratio: 0.62
Candida albicans [10]
  MIC50: 4 µg/mL (≈ 8.94 µM)

## C=CCn1cc(-c2ccc(Cl)cc2Cl)c(C(c2ccc(Cl)cc2Cl)n2ccnc2)c1 (stereo not given)
Candida albicans [11]
  MIC: 0.65 µg/mL (≈ 1.36 µM)
Candida albicans [4]
  Ratio: 0.12
Candida albicans [12]
  MIC50: 0.25 µg/mL (≈ 0.524 µM)
Candida albicans [13]
  MIC90: 1 µg/mL (≈ 2.1 µM)

## Cn1cc(-c2ccc(Cl)cc2Cl)c(C(c2ccc(Cl)cc2Cl)n2ccnc2)c1 (stereo not given)
Candida albicans [14]
  MIC90: 32 µg/mL (≈ 70.9 µM)
Candida albicans [4]
  Ratio: 2.9
Candida albicans [15]
  MIC50: 8 µg/mL (≈ 17.7 µM)
Candida albicans [16]
  MIC: 14.6 µg/mL (≈ 32.4 µM)

## c1ccc(-c2ccc(C(c3ccccc3)n3ccnc3)cc2)cc1 (stereo not given) [BIFONAZOLE]
Candida albicans [17]
  Ratio: 1
Candida albicans [18]
  MIC50: 2 µg/mL (≈ 6.44 µM)
Candida albicans [19]
  MIC: 3.5 µg/mL (≈ 11.3 µM)
Candida albicans [20]
  MIC90: 8 µg/mL (≈ 25.8 µM)

## OC(Cn1cncn1)(Cn1cncn1)c1ccc(F)cc1F [FLUCONAZOLE]
Candida albicans [21]
  MIC90: 0.5 µg/mL (≈ 1.63 µM)
Candida albicans [22]
  MIC: 0.24 µg/mL (≈ 0.784 µM)
Candida albicans [4]
  Ratio: 0.069
Candida albicans [23]
  MIC50: 0.25 µg/mL (≈ 0.816 µM)

## CCC(C)n1ncn(-c2ccc(N3CCN(c4ccc(OC[C@H]5CO[C@](Cn6cncn6)(c6ccc(Cl)cc6Cl)O5)cc4)CC3)cc2)c1=O (stereo not given in full) [ITRACONAZOLE]
Candida albicans [24]
  MIC90: 0.125 µg/mL (≈ 0.177 µM)
Candida albicans [25]
  MIC: 0.096 µg/mL (≈ 0.136 µM)
Candida albicans [26]
  MIC50: 0.062 µg/mL (≈ 0.0879 µM)

## Clc1ccc(COC(Cn2ccnc2)c2ccc(Cl)cc2Cl)c(Cl)c1 (stereo not given) [MICONAZOLE]
Candida albicans [27]
  MIC50: 0.062 µg/mL (≈ 0.149 µM)
Candida albicans [4]
  Ratio: 0.14
Candida albicans [28]
  MIC90: 1 µg/mL (≈ 2.4 µM)
Candida albicans [29]
  MIC: 0.65 µg/mL (≈ 1.56 µM)

Source: ChEMBL document CHEMBL1141140, “Antifungal agents. 11. N-substituted derivatives of 1-[(aryl)(4-aryl-1H-pyrrol-3-yl)methyl]-1H-imidazole: synthesis, anti-Candida activity, and QSAR studies” (2005)
